Assay results taken from ChEMBL document CHEMBL4014281, “Design, synthesis and biological evaluation of gentiopicroside derivatives as potential antiviral inhibitors” (Eur J Med Chem, 2017).
pIC50: −log10 of the molar value. The source made the active and inactive calls. No cut-off for these calls is given here.

Legend:
MDCK = assay: Cytotoxicity against MDCK cells at 50 uM after 40 hrs by CellTiter-Glo assay; assay type: cell-based, Canis lupus familiaris; conditions: dog
Outline: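 Uninfected MDCK cells grown overnight, then cultured 40 h in 1% FBS medium with test compound (50 μM in screen). Viability read by CellTiter-Glo luminescence. DMSO as negative control. Triplicate experiments, standard deviations shown.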

[1] = tested on: Influenza A virus (A/WSN/1933(H1N1)); assay: Antiviral activity against Influenza A virus (A/WSN/1933(H1N1)) infected in MDCK cells assessed as reduction in virus-induced cytopathic effect at 50 uM after 40 hrs by CellTiter-Glo assay; assay type: functional, cell-based
Outline: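 Single-concentration screen: overnight-seeded MDCK cells were infected (MOI 0.1) in DMEM/1% FBS with […] TPCK-trypsin, compound at 1% final DMSO. CellTiter-Glo read-out after 40 h. Oseltamivir positive control; triplicate experiments, standard deviations shown.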

Hepatitis C virus [2] = assay: Antiviral activity against HCV pseudoparticle harboring HCV envelope protein E1 and E2 assessed as inhibition of pseudoparticle entry into human Huh7 cells at 1 uM measured after 3 days by Bright-Glo luciferase reporter gene assay relative to control; assay type: functional, Hepacivirus hominis; conditions: Huh-7, 72 h
Outline: (§1)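 HCV pseudoparticle entry screen with each compound at 1 µM and 5 µM in 1% DMSO. DMSO-only wells set maximum entry (negative control); echinocystic acid served as the entry-blocking positive control.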

Hepatitis C virus [3] = assay: Antiviral activity against HCV pseudoparticle harboring HCV envelope protein E1 and E2 assessed as inhibition of pseudoparticle entry into human Huh7 cells at 5 uM measured after 3 days by Bright-Glo luciferase reporter gene assay relative to control; assay type: functional, Hepacivirus hominis; conditions: Huh-7, 72 h; outline: as §1
Hepatitis C virus [4] = assay: Antiviral activity against HCV pseudoparticle harboring HCV envelope protein E1 and E2 assessed as inhibition of pseudoparticle entry into human Huh7 cells measured after 3 days by Bright-Glo luciferase reporter gene assay; assay type: functional; conditions: Hepacivirus hominis
[5] = Antiviral activity against Influenza A virus (A/WSN/1933(H1N1)) infected in MDCK cells assessed as reduction in virus-induced cytopathic effect after 40 hrs by CellTiter-Glo assay; assay type: functional, cell-based
Outline: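 MDCK cells were seeded and incubated overnight, then infected (MOI 0.1) in DMEM with 1% FBS, […] TPCK-trypsin and compound dose series at 1% final DMSO. Cell viability was read by CellTiter-Glo luminescence after 40 h. IC50 is the concentration giving 50% inhibition of viral replication; oseltamivir was the positive control.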

[6] = tested on: Influenza A virus (A/WSN/1933(H1N1)); assay: Antiviral activity against Influenza A virus (A/WSN/1933(H1N1)) infected in MDCK cells assessed as reduction in virus-induced cytopathic effect at 50 uM by microscopic method; assay type: functional, cell-based
Outline: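 CPE in compound-treated infected MDCK wells was inspected directly by light microscopy, with DMSO-treated infected wells as comparator.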

SMILES | Activity (MDCK) | Activity [1] | inhibition at 1 µM (Hepatitis C virus [2]) | inhibition at 5 µM (Hepatitis C virus [3]) | inhibition (Hepatitis C virus [4]) | pIC50 [5] | Activity [6]
C=C[C@@H]1C2=CCOC(=O)C2=CO[C@H]1O[C@@H]1O[C@H](COC(=O)c2ccccc2)[C@@H](F)[C@H](OC(=O)c2ccccc2)[C@H]1OC(=O)c1ccccc1 | Non-Toxic | Active | – | – | – | – | –
C=C[C@@H]1C2=CCOC(=O)C2=CO[C@H]1O[C@@H]1O[C@H](CF)[C@@H](OC(C)=O)[C@H](OC(C)=O)[C@H]1OC(C)=O | – | – | 1.1% | 7.8% | – | – | –
C=C[C@@H]1C2=CCOC(=O)C2=CO[C@H]1O[C@@H]1O[C@H](CO)[C@@H](N=[N+]=[N-])[C@H](O)[C@H]1O | Non-Toxic | Active | 0.2% | 0.4% | – | – | –
CC1(C)CC[C@]2(C(=O)O)[C@H](O)C[C@]3(C)C(=CC[C@@H]4[C@@]5(C)CC[C@H](O)C(C)(C)[C@@H]5CC[C@]43C)[C@@H]2C1 | – | – | 30.7% | 69.6% | – | – | –
C=C[C@@H]1C2=CCOC(=O)C2=CO[C@H]1O[C@@H]1O[C@H](CSC)[C@@H](OC(C)=O)[C@H](OC(C)=O)[C@H]1OC(C)=O | Non-Toxic | Active | – | – | – | – | –
C=C[C@@H]1C2=CCOC(=O)C2=CO[C@H]1O[C@@H]1O[C@H](COC(=O)c2ccccc2)[C@@H](SC(C)=O)[C@H](OC(=O)c2ccccc2)[C@H]1OC(=O)c1ccccc1 | – | – | 0.2% | 45.1% | Dose-dependent effect | – | –
C=C[C@@H]1C2=CCOC(=O)C2=CO[C@H]1O[C@@H]1O[C@H](COC(=O)c2ccccc2)[C@@H](OS(C)(=O)=O)[C@H](OC(=O)c2ccccc2)[C@H]1OC(=O)c1ccccc1 | Non-Toxic | Active | 38.2% | 40.4% | Dose-dependent effect | 4.40 | Active
C=C[C@@H]1C2=CCOC(=O)C2=CO[C@H]1O[C@@H]1O[C@H](COC(=O)c2ccccc2)[C@H](SC(C)=O)[C@H](OC(=O)c2ccccc2)[C@H]1OC(=O)c1ccccc1 | – | – | 9.5% | 26.6% | – | – | –
C=C[C@@H]1C2=CCOC(=O)C2=CO[C@H]1O[C@@H]1O[C@H](COC(=O)c2ccccc2)[C@@H](O)[C@H](OC(=O)c2ccccc2)[C@H]1OC(=O)c1ccccc1 | – | – | 0.7% | 8.1% | – | – | –
C=C[C@@H]1C2=CCOC(=O)C2=CO[C@H]1O[C@@H]1O[C@H](CSC(C)=O)[C@@H](OC(C)=O)[C@H](OC(C)=O)[C@H]1OC(C)=O | Non-Toxic | Active | 30.4% | 21.7% | – | – | –
C=C[C@@H]1C2=CCOC(=O)C2=CO[C@H]1O[C@@H]1O[C@H](CNC(C)=O)[C@@H](O)[C@H](O)[C@H]1O | – | – | 0.2% | 11.2% | – | – | –
C=C[C@@H]1C2=CCOC(=O)C2=CO[C@H]1O[C@@H]1O[C@H](COC(=O)c2ccccc2)[C@H](N=[N+]=[N-])[C@H](OC(=O)c2ccccc2)[C@H]1OC(=O)c1ccccc1 | – | – | 0.2% | 17.9% | – | – | –
C=C[C@@H]1C2=CCOC(=O)C2=CO[C@H]1O[C@@H]1O[C@H](CO)[C@@H](F)[C@H](O)[C@H]1O | – | – | 0.9% | 45.9% | Dose-dependent effect | – | –
C=C[C@@H]1C2=CCOC(=O)C2=CO[C@H]1O[C@@H]1O[C@H](CO)[C@@H](S)[C@H](O)[C@H]1O | – | – | 5.6% | 18.6% | – | – | –
C=C[C@@H]1C2=CCOC(=O)C2=CO[C@H]1O[C@@H]1O[C@H](CSC)[C@@H](O)[C@H](O)[C@H]1O | Non-Toxic | Active | 14.9% | 21% | – | – | –
C=C[C@@H]1C2=CCOC(=O)C2=CO[C@H]1O[C@@H]1OC(COC(=O)c2ccccc2)=C[C@H](OC(=O)c2ccccc2)[C@H]1OC(=O)c1ccccc1 | Non-Toxic | Active | 0.5% | 40.3% | Dose-dependent effect | 4.36 | –
C=C[C@@H]1C2=CCOC(=O)C2=CO[C@H]1O[C@@H]1O[C@H](COC(=O)c2ccccc2)[C@@H](N=[N+]=[N-])[C@H](OC(=O)c2ccccc2)[C@H]1OC(=O)c1ccccc1 | – | – | 0.1% | 4.7% | – | – | –
C=C[C@@H]1C2=CCOC(=O)C2=CO[C@H]1O[C@@H]1O[C@H](CO)[C@@H](O)[C@H](O)[C@H]1O [GENTIOPICROSIDE] | – | – | 0.6% | 2.1% | – | – | –
C=C[C@@H]1C2=CCOC(=O)C2=CO[C@H]1O[C@@H]1O[C@H](CNC(C)=O)[C@@H](OC(C)=O)[C@H](OC(C)=O)[C@H]1OC(C)=O | – | – | 9.1% | 8.8% | – | – | –
C=C[C@@H]1C2=CCOC(=O)C2=CO[C@H]1O[C@@H]1O[C@H](CO)[C@H](S)[C@H](O)[C@H]1OC(=O)c1ccccc1 | – | – | 0.3% | 4.5% | – | – | –
C=C[C@@H]1C2=CCOC(=O)C2=CO[C@H]1O[C@@H]1O[C@H](COC(c2ccccc2)(c2ccccc2)c2ccccc2)[C@@H](O)[C@H](O)[C@H]1O | Toxic | – | – | – | – | – | –
C=C[C@@H]1C2=CCOC(=O)C2=CO[C@H]1O[C@@H]1O[C@H](COC(=O)c2ccccc2)[C@H](F)[C@H](OC(=O)c2ccccc2)[C@H]1OC(=O)c1ccccc1 | – | – | 0.1% | 0.2% | – | – | –
CCOC(=O)C1=C[C@@H](OC(CC)CC)[C@H](NC(C)=O)[C@@H](N)C1 [OSELTAMIVIR] | – | – | – | – | – | 4.47 | –
C=C[C@@H]1C2=CCOC(=O)C2=CO[C@H]1O[C@@H]1O[C@H](CO)[C@H](F)[C@H](O)[C@H]1O | Non-Toxic | Active | 0.7% | 13.3% | – | 4.34 | –
C=C[C@@H]1C2=CCOC(=O)C2=CO[C@H]1O[C@@H]1O[C@H](CF)[C@@H](O)[C@H](O)[C@H]1O | – | – | 0.3% | 1% | – | – | –
C=C[C@@H]1C2=CCOC(=O)C2=CO[C@H]1O[C@@H]1O[C@H](CO)[C@H](N=[N+]=[N-])[C@H](O)[C@H]1O | Non-Toxic | Active | 11.7% | 23.3% | – | – | –
C=C[C@@H]1C2=CCOC(=O)C2=CO[C@H]1O[C@@H]1O[C@H](CS)[C@@H](O)[C@H](O)[C@H]1O | Non-Toxic | Active | 0.2% | 0.1% | – | – | –
